“Also recorded” adds a separate entry of the source. Counter-ions that a name gives are not always drawn.
Assays:
Ovarian = assay: NCI 60 five-concentration screen, ovarian subpanel; assay type: cell-based; conditions: Homo sapiens, 48 h, read-out: TGI Ovarian
full NCI 60 cell panel = assay: NCI 60 five-concentration screen, mean graph midpoint of all cell lines; assay type: cell-based; conditions: Homo sapiens, 48 h; for GI50: read-out: GI50 MG-MID (mean GI50); for IC (TGI): read-out: TGI MG-MID
Leukemia = assay: cells; assay type: cell-based; conditions: Homo sapiens, 48 h, read-out: TGI Leukemia
CNS = assay: cells; assay type: cell-based; conditions: Homo sapiens, 48 h, read-out: TGI CNS
tubulin = tubulin (Bos taurus, UniProt Q6B856); assay: Tubulin assembly assay; assay type: biochemical, Bovine; conditions: 10 μM tubulin, 20 min incubation at 30 °C
Chain of tubulin (Q6B856 whole entry): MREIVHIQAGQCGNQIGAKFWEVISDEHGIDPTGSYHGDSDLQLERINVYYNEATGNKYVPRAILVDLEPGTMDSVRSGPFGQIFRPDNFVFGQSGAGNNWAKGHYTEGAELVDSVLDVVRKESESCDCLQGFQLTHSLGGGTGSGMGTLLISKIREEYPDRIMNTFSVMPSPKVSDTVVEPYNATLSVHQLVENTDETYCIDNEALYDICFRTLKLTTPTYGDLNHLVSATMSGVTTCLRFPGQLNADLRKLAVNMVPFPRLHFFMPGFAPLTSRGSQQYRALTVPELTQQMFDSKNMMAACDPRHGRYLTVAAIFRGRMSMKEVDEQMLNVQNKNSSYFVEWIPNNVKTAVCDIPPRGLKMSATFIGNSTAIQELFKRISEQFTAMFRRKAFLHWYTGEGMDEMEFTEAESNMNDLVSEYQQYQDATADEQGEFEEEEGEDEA
Chain of tubulin (P81947 whole entry partner): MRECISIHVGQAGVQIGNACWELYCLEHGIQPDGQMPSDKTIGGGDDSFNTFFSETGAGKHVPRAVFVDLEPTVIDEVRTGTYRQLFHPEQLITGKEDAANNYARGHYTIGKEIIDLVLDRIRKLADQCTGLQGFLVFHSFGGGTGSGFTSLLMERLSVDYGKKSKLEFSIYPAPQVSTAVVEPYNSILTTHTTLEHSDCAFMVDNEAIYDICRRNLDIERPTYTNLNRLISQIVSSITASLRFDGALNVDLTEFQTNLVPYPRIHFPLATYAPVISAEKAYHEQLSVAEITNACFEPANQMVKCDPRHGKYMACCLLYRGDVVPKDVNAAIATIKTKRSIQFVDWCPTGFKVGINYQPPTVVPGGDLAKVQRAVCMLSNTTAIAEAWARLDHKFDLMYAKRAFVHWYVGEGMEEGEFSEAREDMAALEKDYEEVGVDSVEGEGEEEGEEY

Akt(Ser473) = assay: Kinase phosphorylation by Western blotting: Akt; assay type: cell-based, Human; conditions: HeLa cells, 1 μM, 3 h
In short: (§1)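 HeLa cells in RPMI 1640/10% FBS/2 mM L-glutamine were exposed to 1 μM test compound for 3 h (0.01% DMSO). Lysates were cleared at 15,000 × g for 15 min and boiled 4 min, and 80 μg protein was run on SDS-PAGE. Proteins were blotted to nitrocellulose and probed with antibodies to total and phosphorylated kinase, then a peroxidase anti-rabbit IgG (1 h). Bands were detected by ECL chemiluminescence.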

HT-29 colon cancer cells [1] = assay: Cell viability by trypan blue exclusion; assay type: cell-based, Human; conditions: HT-29 cells, 24 h, 100 or 500 nM tested
In short: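 HT-29 cells in RPMI 1640/10% FBS/2 mM L-glutamine were plated at 2×10^4 cells/cm2. They were treated in triplicate for 24 h with 100 or 500 nM test compound (0.01% DMSO final; DMSO-only controls). Viable cells were counted by trypan blue exclusion. Values are means ± s.e.m. of three determinations.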

[2] = system: caspase proteases (DEVDase activity); assay: DEVDase; assay type: cell-based, Human; conditions: HT-29 cells, 500 nM, 48 h
In short: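 HT-29 cells in RPMI 1640/10% FBS were exposed to 500 nM test compound for 48 h, with 0.01% DMSO and DMSO-only controls. DEVD-hydrolysing caspase (DEVDase) activity was measured fluorometrically in cell extracts. Values are means ± s.e.m. of four determinations.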

HT-29 colon cancer cells [3] = assay: Intracellular ROS content with DHE; assay type: cell-based, Human; conditions: HT-29 cells, 500 nM, 24 h
In short: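 HT-29 cells were treated with 500 nM test compound for 24 h (0.01% DMSO; DMSO controls). They were then loaded with 5 μM dihydroethidium (from 10 mM DMSO stock) for 30 min at 37 °C to detect superoxide. Red fluorescence was read by flow cytometry with logarithmic amplification; one experiment representative of three to five.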

HT-29 colon cancer cells [4] = assay: Cell cycle distribution by flow cytometry; assay type: cell-based, Human; conditions: HT-29 cells, 24 h
In short: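 HT-29 cells grown in RPMI 1640 with 10% FBS and 2 mM L-glutamine (37 °C, 5% CO2). Test compound was added from a 10 mmol/L DMSO stock (0.01% DMSO final; DMSO-only controls) for 24 h. Cells were fixed in 70% ethanol at −20 °C for ≥12 h, treated with RNase A (10 μg/mL, 37 °C, 30 min) and stained with PI (50 μg/mL). DNA content was read by flow cytometry; one experiment representative of three.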

ERK1/2(Thr202/Tyr204) = assay: Kinase phosphorylation by Western blotting: ERK1/2; assay type: cell-based, Human; conditions: HeLa cells, 1 μM, 3 h
In short: as §1

p38MAPK(Thr180/Tyr182) = assay: Kinase phosphorylation by Western blotting: p38MAPK; assay type: cell-based, Human; conditions: HeLa cells, 1 μM, 3 h
In short: as §1

HT-29 colon cancer cells [5] = assay: Mitochondrial membrane potential with DiOC6; assay type: cell-based, Human; conditions: HT-29 cells, 500 nM, 24 h
In short: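 After 24 h in 500 nM test compound (0.01% DMSO; DMSO controls), HT-29 cells at 1×10^6 cells/mL were stained with 4 nM DiOC6 for 40 min at 37 °C in the dark. Cells were counterstained with PI at 5 μg/mL to exclude dead cells. Green fluorescence was read by flow cytometry with logarithmic amplification; one experiment representative of three to five.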

mTOR(Ser2448) = assay: Kinase phosphorylation by Western blotting: mTOR; assay type: cell-based, Human; conditions: HeLa cells, 1 μM, 3 h
In short: as §1

JNK(Thr183/Tyr185) = assay: Kinase phosphorylation by Western blotting: JNK; assay type: cell-based, Human; conditions: HeLa cells, 1 μM, 3 h
In short: as §1

AMPK(Thr172) = assay: Kinase phosphorylation by Western blotting: AMPK; assay type: cell-based, Human; conditions: HeLa cells, 1 μM, 3 h
In short: as §1

Bax = Bax expression and translocation by confocal microscopy; assay type: cell-based, Human; conditions: HT-29 cells, 500 nM, 24 h
Prostate = assay: cells; assay type: cell-based; conditions: Homo sapiens, 48 h, read-out: TGI Prostate
Melanoma = assay: NCI 60 five-concentration screen, melanoma subpanel; assay type: cell-based; conditions: Homo sapiens, 48 h, read-out: TGI Melanoma
NSCLC = assay: NCI 60 five-concentration screen, NSCLC subpanel; assay type: cell-based; conditions: Homo sapiens, 48 h, read-out: TGI NSCLC
Breast = assay: NCI 60 five-concentration screen, breast subpanel; assay type: cell-based; conditions: Homo sapiens, 48 h, read-out: TGI Breast
Renal = assay: NCI 60 five-concentration screen, renal subpanel; assay type: cell-based; conditions: Homo sapiens, 48 h, read-out: TGI Renal
Colon = assay: NCI 60 five-concentration screen, colon subpanel; assay type: cell-based; conditions: Homo sapiens, 48 h, read-out: GI50 Colon

COc1nc2sccn2c1/C=C1/C(=O)N(C)c2ccccc21 [Compound 40]
IC (TGI) (Ovarian): 72.4 µM
GI50 (full NCI 60 cell panel): 6.31 µM
IC (TGI) (full NCI 60 cell panel): 72.4 µM

Cc1ccc(-c2nc3sc(C)cn3c2/C=C2/C(=O)Nc3cc(C)c(O)cc32)cc1 [Compound 11]
GI50 (full NCI 60 cell panel): 22.9 µM
IC (TGI) (full NCI 60 cell panel): 83.2 µM
IC (TGI) (Leukemia): 83.2 µM

Cc1ccc(-c2nc3sc(C)cn3c2/C=C2/C(=O)N(C)c3ccccc32)cc1 [Compound 12]
GI50 (full NCI 60 cell panel): 16.6 µM
IC (TGI) (full NCI 60 cell panel): 83.2 µM

COc1ccc2c(c1)/C(=C\c1c(-c3ccc(Cl)cc3)nc3sc(C)nn13)C(=O)N2 [Compound 16]
GI50 (full NCI 60 cell panel): 93.3 µM

Cc1nn2c(/C=C3/C(=O)Nc4c3ccc3ccccc43)c(C)nc2s1 [Compound 9]
IC (TGI) (CNS): 4.9 µM
GI50 (full NCI 60 cell panel): 0.5 µM
IC (TGI) (full NCI 60 cell panel): 8.51 µM

COc1nc2sccn2c1C=C1C(=O)Nc2ccc(F)cc21 [Compound 37]
GI50 (full NCI 60 cell panel): 5.01 µM
IC (TGI) (full NCI 60 cell panel): 52.5 µM
IC (TGI) (Leukemia): 52.5 µM

O=C1Nc2ccc(Cl)cc2C1=Cc1c(-c2ccccn2)nc2sccn12 [Compound 29]
Inhibition of tubulin assembly IC50 (μM) ± SD (tubulin): an IC50 could not be obtained
GI50 (full NCI 60 cell panel): 0.83 µM

Cc1cn2c(/C=C3/C(=O)Nc4c3ccc3ccccc43)c(C)nc2s1 [Compound 5]
Akt(Ser473) phosphorylation (Akt(Ser473)): did not significantly influence
concentration that triggered cell death (reduction in cell viability) (HT-29 colon cancer cells [1]): 500 nM
activity of effector caspases (DEVDase activity) [2]: significantly increased
superoxide formation (intracellular ROS content) (HT-29 colon cancer cells [3]): marked increase in superoxide formation
concentration that induced accumulation of cells in the G2/M phase (HT-29 colon cancer cells [4]): 500 nM
ERK1/2(Thr202/Tyr204) phosphorylation/activation (ERK1/2(Thr202/Tyr204)): did not significantly influence
p38MAPK(Thr180/Tyr182) phosphorylation/activation (p38MAPK(Thr180/Tyr182)): did not significantly influence
mitochondrial membrane potential (ΔΨm) (HT-29 colon cancer cells [5]): marked disruption of ΔΨm
mTOR(Ser2448) phosphorylation (mTOR(Ser2448)): did not significantly influence
IC (TGI) (full NCI 60 cell panel): 19.9 µM
JNK(Thr183/Tyr185) phosphorylation/activation (JNK(Thr183/Tyr185)): did not significantly influence
AMPK(Thr172) phosphorylation (AMPK(Thr172)): did not significantly influence
cellular content of Bax (Bax): significant increase in the cellular content of Bax

COc1nc2sccn2c1/C=C1/C(=O)Nc2ccc(Cl)cc21 [Compound 35]
GI50 (full NCI 60 cell panel): 2.82 µM
IC (TGI) (full NCI 60 cell panel): 55 µM

COc1ccc2c(c1)C(=Cc1c(OC)nc3sccn13)C(=O)N2 [Compound 38]
Akt(Ser473) phosphorylation (Akt(Ser473)): strongly reduced; also recorded: selectively and strongly inhibited
concentration that triggered cell death (reduction in cell viability) (HT-29 colon cancer cells [1]): 100 nM
activity of effector caspases (DEVDase activity) [2]: significantly increased
concentration that induced accumulation of cells in the G2/M phase (HT-29 colon cancer cells [4]): 100 nM
ERK1/2(Thr202/Tyr204) phosphorylation/activation (ERK1/2(Thr202/Tyr204)): slightly decreased
p38MAPK(Thr180/Tyr182) phosphorylation/activation (p38MAPK(Thr180/Tyr182)): slightly decreased
mTOR(Ser2448) phosphorylation (mTOR(Ser2448)): no significant effect
GI50 (full NCI 60 cell panel): 0.07 µM
IC (TGI) (full NCI 60 cell panel): 19.1 µM
JNK(Thr183/Tyr185) phosphorylation/activation (JNK(Thr183/Tyr185)): slightly decreased
AMPK(Thr172) phosphorylation (AMPK(Thr172)): only slightly inhibited

CC[C@]1(O)C[C@H]2CN(CCc3c([nH]c4ccccc34)[C@@](C(=O)OC)(c3cc4c(cc3OC)N(C=O)[C@H]3[C@@](O)(C(=O)OC)[C@H](OC(C)=O)[C@]5(CC)C=CCN6CC[C@]43[C@@H]65)C2)C1 [Vincristine sulfate, reference compound]
IC (TGI) (Ovarian): 19.9 µM
IC (TGI) (CNS): 6.31 µM
IC (TGI) (Prostate): 6.31 µM
IC (TGI) (Melanoma): 7.94 µM
IC (TGI) (NSCLC): 15.8 µM
GI50 (full NCI 60 cell panel): 0.2 µM
IC (TGI) (full NCI 60 cell panel): 10 µM
IC (TGI) (Breast): 7.94 µM
IC (TGI) (Renal): 19.9 µM
IC (TGI) (Leukemia): 15.8 µM
GI50 (Colon): 0.1 µM

Cc1nn2c(/C=C3/C(=O)Nc4ccc(F)cc43)c(C)nc2s1 [Compound 7]
GI50 (full NCI 60 cell panel): 15.1 µM
IC (TGI) (full NCI 60 cell panel): 91.2 µM
IC (TGI) (Renal): 91.2 µM

COc1nc2sccn2c1/C=C1/C(=O)Nc2ccccc21 [Compound 33]
GI50 (full NCI 60 cell panel): 0.39 µM
IC (TGI) (full NCI 60 cell panel): 22.9 µM

COc1cc(-c2nc3sc(C)cn3c2/C=C2/C(=O)Nc3ccccc32)c(Br)c(OC)c1OC [Compound 24]
GI50 (full NCI 60 cell panel): 28.8 µM
IC (TGI) (full NCI 60 cell panel): 77.6 µM

O=C1Nc2cc(Cl)ccc2C1=Cc1c(-c2ccccn2)nc2sccn12 [Compound 30]
GI50 (full NCI 60 cell panel): 0.18 µM
IC (TGI) (full NCI 60 cell panel): 14.1 µM

COc1ccc2c(c1)/C(=C\c1c(-c3ccccn3)nc3sccn13)C(=O)N2 [Compound 31]
Akt(Ser473) phosphorylation (Akt(Ser473)): strongly reduced; also recorded: selectively and strongly inhibited
concentration that triggered cell death (reduction in cell viability) (HT-29 colon cancer cells [1]): 100 nM
activity of effector caspases (DEVDase activity) [2]: significantly increased
concentration that induced accumulation of cells in the G2/M phase (HT-29 colon cancer cells [4]): 100 nM
ERK1/2(Thr202/Tyr204) phosphorylation/activation (ERK1/2(Thr202/Tyr204)): slightly decreased
p38MAPK(Thr180/Tyr182) phosphorylation/activation (p38MAPK(Thr180/Tyr182)): slightly decreased
mTOR(Ser2448) phosphorylation (mTOR(Ser2448)): no significant effect
IC (TGI) (full NCI 60 cell panel): 3.39 µM
JNK(Thr183/Tyr185) phosphorylation/activation (JNK(Thr183/Tyr185)): slightly decreased
AMPK(Thr172) phosphorylation (AMPK(Thr172)): only slightly inhibited
IC (TGI) (Leukemia): 0.58 µM

COc1nc2sccn2c1/C=C1/C(=O)Nc2cc(Cl)ccc21 [Compound 36]
GI50 (full NCI 60 cell panel): 0.44 µM
IC (TGI) (full NCI 60 cell panel): 31.6 µM

COc1nc2sccn2c1/C=C1/C(=O)Nc2cccc(Cl)c21 [Compound 34]
IC (TGI) (full NCI 60 cell panel): 57.5 µM

Cc1cn2c(/C=C3/C(=O)Nc4cc(Cl)ccc43)c(C)nc2s1 [Compound 4]
GI50 (full NCI 60 cell panel): 2 µM
IC (TGI) (full NCI 60 cell panel): 51.3 µM

O=C1Nc2ccccc2/C1=C\c1c(-c2ccccn2)nc2sccn12 [Compound 28]
GI50 (full NCI 60 cell panel): 1.15 µM
IC (TGI) (full NCI 60 cell panel): 50.1 µM

Cc1nn2c(/C=C3/C(=O)Nc4ccc(F)cc43)c(-c3ccc(Cl)cc3)nc2s1 [Compound 17]
GI50 (full NCI 60 cell panel): 37.1 µM
IC (TGI) (full NCI 60 cell panel): 93.3 µM

COc1ccc2c(c1)/C(=C\c1c(-c3ccc(C)cc3)nc3sc(C)cn13)C(=O)N2C [Compound 13]
GI50 (full NCI 60 cell panel): 13.8 µM

COc1ccc2c(c1)C(=Cc1c(OC)nc3sccn13)C(=O)N2C [Compound 39]
GI50 (full NCI 60 cell panel): 0.54 µM
IC (TGI) (full NCI 60 cell panel): 34.7 µM
IC (TGI) (Leukemia): 4.9 µM

Reference: publication PMC3297693 (Journal of Medicinal Chemistry, 2012)
